Activity calls are given as the source filed them. No cut-off for these calls is given here.
Key:
[1] = test system: BGC-823; assay: Induction of apoptosis in human BGC823 cells assessed as necrotic damaged cell population at 30 uM by annexinV/propidium iodide staining (reference value: 0.5%; format: functional
[2] = test system: BGC-823; assay: Reduction in survivin protein expression in human BGC823 cells at 10 uM incubated for 48 hrs by Western blotting; format: functional
In short: (§1)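 BGC-823 cells were treated with 10, 20 or 40 µM for 48 h, detached with trypsin/EDTA, and more than 10⁶ cells were lysed. Protein was quantified by Bradford, and 150–200 µg per lane was run on 12.5% SDS-PAGE and transferred to PVDF. Antibodies: Survivin 1:1000, Bcl-2 1:200, β-actin 1:1000; HRP secondary 1 h; ECL detection. Expression was quantified relative to control.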

[3] = test system: BGC-823; assay: Induction of apoptosis in human BGC823 cells assessed as early apoptotic cell population at 20 uM by annexinV/propidium iodide staining (reference value: 1.9%); format: functional
[4] = test system: BGC-823; assay: Induction of apoptosis in human BGC823 cells assessed as late apoptotic cell population at 20 uM by annexinV/propidium iodide staining (reference value: 2.1%); format: functional
[5] = test system: BGC-823; assay: Induction of apoptosis in human BGC823 cells assessed as viable cell population at 10 uM by annexinV/propidium iodide staining (reference value: 95.5%); format: functional
[6] = test system: BGC-823; assay: Induction of apoptosis in human BGC823 cells assessed as increase in caspase 3 activity at 10 uM incubated for 48 hrs relative to untreated control; format: functional
In short: (§2)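 BGC-823 cells were exposed to 0, 10 or 20 µM for 48 h, detached with trypsin/EDTA and washed in cold PBS. About 10⁶ cells were lysed, and the lysate was incubated 1 h with Ac-DEVD-pNA, with cleavage read at 405 nm. Activity was normalised to Bradford protein and expressed relative to the untreated control. Mean ± SD of three independent experiments.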

[7] = test system: Mus musculus; assay: Toxicity in human BGC823 cells xenografted nude mouse assessed as body weight changes at 30 mg/kg, iv treated 5 times on day 1, 4, 7, 10 and day 13 post tumor implant (reference value: 20.21 +/- 1.83 grams); format: organism-based, BGC-823; design: dose 30 mg/kg, route intravenous; conditions: in vivo
In short: (§3)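 Nude mice (male, 5 weeks, 18–22 g) carried subcutaneous BGC-823 xenografts from 1 × 10⁷ cells. Dosing started at about 200 mm³ tumour volume, with eight mice per group. Each dose was 0.2 mL given iv; the saline control received 0.9% saline. Body weight was recorded on days 1, 4, 7, 10, 13 and 16 of treatment and reported as mean ± SD, n = 8.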

[8] = test system: BGC-823; assay: Cell cycle arrest in human BGC823 cells assessed as accumulation of cells at subG0/G1 phase at 40 uM incubated by propidium iodide staining based flow cytometry (Rvb= 0.66%); format: functional; conditions: TDE = time-dependent effect
In short: (§4)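 BGC-823 cells were exposed to 20 µM for 24, 48 or 72 h, or to 10, 20 or 40 µM for 48 h. About 10⁶ cells were harvested and stained with propidium iodide using a cell cycle kit, then analysed by flow cytometry. Percentages were read for sub-G0/G1, G0/G1, S and G2/M. Each experiment was run at least three times; mean ± SD.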

[9] = test system: BGC-823; assay: Induction of apoptosis in human BGC823 cells assessed as necrotic damaged cell population at 40 uM by annexinV/propidium iodide staining (reference value: 0.5%; format: functional
[10] = test system: BGC-823; assay: Reduction in survivin protein expression in human BGC823 cells at 20 uM incubated for 48 hrs by Western blotting; format: functional; in short: as §1
[11] = test system: Mus musculus; assay: Toxicity in human BGC823 cells xenografted nude mouse assessed as body weight changes at 6 mg/kg, iv treated 2 times on day 1 and day 4 post tumor implant (reference value: 20.58 +/- 1.35 grams); format: organism-based, BGC-823; design: dose 6 mg/kg, route intravenous; conditions: in vivo; in short: as §3
[12] = test system: Mus musculus; assay: Toxicity in human BGC823 cells xenografted nude mouse assessed as body weight changes at 30 mg/kg, iv treated 4 times on day 1, 4, 7 and 10 post tumor implant (reference value: 20.54 +/- 1.45 grams); format: organism-based, BGC-823; design: dose 30 mg/kg, route intravenous; conditions: in vivo; in short: as §3
[13] = test system: BGC-823; assay: Cell cycle arrest in human BGC823 cells assessed as accumulation of cells at subG0/G1 phase at 40 uM incubated for 24 to 72 hrs by propidium iodide staining based flow cytometry (Rvb= 0.66%); format: functional
[14] = test system: BGC-823; assay: Induction of apoptosis in human BGC823 cells assessed as necrotic damaged cell population at 10 uM by annexinV/propidium iodide staining (reference value: 0.5%; format: functional
[15] = test system: BGC-823; assay: Induction of apoptosis in human BGC823 cells assessed as increase in caspase 3 activity at 10 to 20 uM incubated for 48 hrs; format: functional, cell-based; in short: as §2
[16] = test system: BGC-823; assay: Induction of apoptosis in human BGC823 cells assessed as late apoptotic cell population at 40 uM by annexinV/propidium iodide staining (reference value: 2.1%); format: functional
[17] = test system: BGC-823; assay: Cell cycle arrest in human BGC823 cells assessed as accumulation of cells at subG0/G1 phase at 20 uM incubated for 48 hrs by propidium iodide staining based flow cytometry (Rvb= 0.66%); format: functional; in short: as §4
[18] = test system: Mus musculus; assay: Toxicity in human BGC823 cells xenografted nude mouse assessed as body weight changes at 30 mg/kg, iv treated 3 times on day 1, day 4 and day 7 post tumor implant (reference value: 20.79 +/- 1.29 grams); format: organism-based, BGC-823; design: dose 30 mg/kg, route intravenous; conditions: in vivo; in short: as §3
[19] = test system: BGC-823; assay: Induction of apoptosis in human BGC823 cells assessed as early apoptotic cell population at 40 uM by annexinV/propidium iodide staining (reference value: 1.9%); format: functional
[20] = test system: BGC-823; assay: Reduction in survivin protein expression in human BGC823 cells at 40 uM incubated for 48 hrs by Western blotting; format: functional; in short: as §1
[21] = test system: BGC-823; assay: Induction of apoptosis in human BGC823 cells assessed as viable cell population at 30 uM by annexinV/propidium iodide staining (reference value: 95.5%); format: functional
[22] = Cytotoxicity against human GES-1 cells incubated for 48 hrs by MTT assay; format: cell-based; conditions: GES1, 48 h
In short: (§5)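 Cells were grown in RPMI-1640 with 10% heat-inactivated FCS at 37 °C under 5% CO₂, seeded at 5 × 10³ per well and left 24 h. Compounds in DMSO were diluted in medium to 0.5% final DMSO; controls received 0.5% DMSO. Exposure was 24–72 h, followed by MTT for 4 h, formazan dissolved in DMSO, and A570. Six wells per sample; IC₅₀ taken at 50% inhibition; ≥3 repeats.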

[23] = test system: BGC-823; assay: Cytotoxicity against human BGC823 cells by MTT assay; format: functional, cell-based; in short: as §5
[24] = test system: Mus musculus; assay: Toxicity in human BGC823 cells xenografted nude mouse assessed as body weight changes at 6 mg/kg, iv treated 4 times on day 1, 4, 7 and 10 post tumor implant (reference value: 20.54 +/- 1.45 grams); format: organism-based, BGC-823; design: dose 6 mg/kg, route intravenous; conditions: in vivo; in short: as §3
[25] = test system: BGC-823; assay: Cell cycle arrest in human BGC823 cells assessed as accumulation of cells at subG0/G1 phase incubated for 24 to 72 hrs by propidium iodide staining based flow cytometry; format: functional; in short: as §4
[26] = test system: Mus musculus; assay: Toxicity in human BGC823 cells xenografted nude mouse assessed as body weight changes at 30 mg/kg, iv treated on day 1 post tumor implant (reference value: 19.69 +/- 1.21 grams); format: organism-based, BGC-823; design: dose 30 mg/kg, route intravenous; conditions: in vivo; in short: as §3
[27] = test system: Mus musculus; assay: Toxicity in human BGC823 cells xenografted nude mouse assessed as body weight changes at 30 mg/kg, iv treated 5 times on day 1, 4, 7, 10, 13 and day 16 post tumor implant (reference value: 20.12 +/- 1.52 grams); format: organism-based, BGC-823; design: dose 30 mg/kg, route intravenous; conditions: in vivo; in short: as §3

## CC(=O)O[C@H]1CC[C@]2(C)[C@H]3CC=C4[C@@H]5[C@@H](C)[C@H](C)CC[C@]5(C(=O)OCC(O)CO)CC[C@@]4(C)[C@]3(C)CC[C@H]2C1(C)C (some centres not stated)
[1]
  Activity: 6.5%
[2]
  Activity: 37.6%
[3]
  Activity: 19.4%
[4]
  Activity: 2.3%
[5]
  Activity: 92.7%
[6]
  fold change (FC): 2.54
[7]
  Activity: 19.69 g
[8]
  Activity: tde
[9]
  Activity: 2.3%
[10]
  Activity: 43.1%
[11]
  Activity: 20.66 g
[12]
  Activity: 19.16 g
[13]
  Activity: 96.13%
[14]
  Activity: 0.2%
[15]
  Activity: Active
[16]
  Activity: 89.5%
[17]
  Activity: 7.91%
[18]
  Activity: 19.29 g
[19]
  Activity: 7.4%
[20]
  Activity: 53.1%
[21]
  Activity: 19.4%
[22]
  IC50: 155 µM
[23]
  IC50: 15.7 µM
[24]
  Activity: 20.03 g
[25]
  Activity: Dose-dependent effect
[26]
  Activity: 19.26 g
[27]
  Activity: 19.57 g

— ChEMBL document CHEMBL2150886, “Synthesis of [3β-acetoxy-urs-12-en-28-oyl]-1-monoglyceride and investigation on its anti tumor effects against BGC-823” (Bioorg Med Chem, 2011)
